This is an account of results in the RNAGym collection of RNA variant scans (doi:10.1126/science.aae0568).

Fewer inactive variants are shown than the library holds.

B1: tRNA (parent)
chain: GUUCCGUUGGCGUAAUGGUAACGCGUCUCCCUCCUAAGGAGAAGACUGCGGGUUCGAGUCCCGUACGGAACG

Variants of B1 are the subject of this series. Description: yeast fitness relative to wild type (ratio to wild type); higher = fitter; tRNA-Arg(CCU), competitive growth, 37 C, YPD. The gist of the method:
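Variants of the tRNA-Arg(CCU) gene, chemically synthesised with a 3% per-site mutation rate at 69 sites, were placed at the native genomic locus in Saccharomyces cerevisiae. The pooled strains were competed in YPD at 37°C for 24 hours in six parallel replicates. Gene amplicons from the start population and from each end population were read by 100-nucleotide paired-end sequencing. Darwinian fitness relative to wild type came from changes in genotype frequencies; genotypes needed ≥ 100 starting reads, and estimates < 0.5 were set to 0.5.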
Take GUUCCGUUGGCGUAAUGGUAACGCGUCUCCCUCCUCCGGAGAAGACUGCGGGUUCGAGUCCCGUCCGGAACG [A36C A37C A65C]: the yeast fitness is not above 0.5. Regarding GUUCCGUUGACGUAAUGGUACCGCGUCUCCCUCCUAAGGAGAAGACUGCGGGUUCGAGUCGCGCACGGAACG [G10A A21C C61G U64C], the yeast fitness was not above 0.5. Take GUUCCGUUGGCGUAAUGGUAACGCGUCUCCCUCCUAAGGAGAGAAAUGCGGGUUCGAGUCCCGUACAGAACG [A43G G44A C46A G67A]: the yeast fitness was found to be 0.59. For the variant GUUCGGUUGGUGUAAUGGUAACGCGUCUCUCUCCUCAGGAGAAGACUGCGGGUUCGAAUCCCGUACCGAACG [C5G C11U C30U A36C G58A G67C], the yeast fitness was not above 0.5. Then GUUCCGUUGGUGUAAUGGUUACGCGUCUCACUCCUAAAGAGAAGACUGCGAGUACGAGUCCCGUACGGAACG [C11U A20U C30A G38A G51A U54A], with not above 0.5. As for GUUCCGUUGGCGUAAUGGUAACGCGUCUCCCUCCUAAGGAGAAGACGGCGGGUUCGAGUCCCAUACGGAACG [U47G G63A], the yeast fitness is 0.561.

GUUCCGUUGGCCUAAUGGUAACGCGUCUCCCUCCUAAGGAGAAGACUGCGGGUUCGAGUCUCGUACGGAACG [G12C C61U]: the yeast fitness came to 0.746. With GUUCAGUUGGCGAAAUGGUAACGCGUCUCGCUCCUAAGGAGAAGACUGCGGGUUCGAGUCCCGUACGGCACG [C5A U13A C30G A69C], the yeast fitness was not above 0.5. Regarding GUUCCGUUGGCGUAAUGGUAACGCGUCUCCCUCCUAAGAAGAAGACUGCGGGUUCGAGUCCCGUCCGGAACG [G39A A65C], the yeast fitness is 0.837. Consider GUUCCGUUGGCGUAAUGGUAACGCAUCUCCCUCCUGAGGAGAAGCCUGCGGGUUCGAGUCCCGUACGGAACG [G25A A36G A45C], for which the yeast fitness came to 0.929. With GUUGCGUUGGCGUAAUGGUAACGCGUCUCCCUCCUAAGGCGAAGACUGCGGGUUCGAGUCCCGUACGGAACG [C4G A40C], the yeast fitness came to 0.811.

GUUCCGUUGGCGUAAUGGUAACGCGUCUCCCUCCUAAGAAGAAGACUGUGGGUUCGUGUCCCGUACGGAACG [G39A C49U A57U]: the yeast fitness stood at 0.562.

As for GUUCCGUUGGCGUAAUGGUAACGCGUUUCCCUCCUACGGUGAUGACUGCGGGUUCGAGUCCCGUUCGGAACG [C27U A37C A40U A43U A65U], the yeast fitness is not above 0.5. Take GUUUCCUUGGCGUAAUGGUAACGCGUCUCGCUCCUAAGGAGAAGACUGCGGGUUCGAGUUCCGUACGGAACG [C4U G6C C30G C60U]: the yeast fitness was determined as 0.546. Take GUUCCGUUGGCGUAAUGGUAACGCGUCUCCCUCUUAAGGAGAAGACUGCGGGUUUGAGUCCCGUAUGGAACG [C34U C55U C66U]: the yeast fitness was 0.532. In the case of GUUCCGUUCGCGUAAUGGUAACACGUCUCCCUCCUAAGGCGAAGCCUGCGGGUUCGAGUCCCGUACGGAACG [G9C G23A A40C A45C], the yeast fitness was not above 0.5. GUUCCGUUGGCGUAAUGGUAACGCGUCUCCCUCGUAAGGAGAAGACUGCGGGUUCGAGUCCCGUACGGACCG [C34G A70C]: the yeast fitness was 0.585.

Consider GUUCCGUUGGCGUAAUGGUAACGCGUGUCCUUCCUAAGGAGAAGACUGCGGGUUCGAGUCCCGUACGGAACG [C27G C31U], for which the yeast fitness came to 0.772. For the variant GUUCCGUUGCCGUAAUGGUAAUGAGUCCCCCUCCUAAGGAGAAGGCUGCGGGUUCGAGUCCCGUACGGAACG [G10C C22U C24A U28C A45G], the yeast fitness is not above 0.5. With GUUCGGUUGGCGUAAUGGUAACGCGUCUCCCUCCUAAGGAGAAGACUGCGGGUUCGAGUCCCGUACGGAACG [C5G], the yeast fitness worked out at 0.992. For GUUCCGUUGGCGUAAUGGUAACGCGUCUCCCUCCUAAGGAGAAGACUGCGGGUCCCAGUCCCGUACGGAACG [U54C G56C], the yeast fitness was determined as 0.593. With GUUUCGUUGGGGUAAUGGUAACGCGUCUCCCUCCUAAGGAGAAGACUGCGGGUUCGAGUCCCGUAAGGAACG [C4U C11G C66A], the yeast fitness is not above 0.5. Then GUUCCGUUGGCGUAAUGGUAACGCGUCUUCCUCCUAAGGCGAAGACUGCGGGUUCGAGUCCCGUAUGGAACG [C29U A40C C66U], with 0.642. Turning to GUUCCGUUGCGGUAAUGGUAACGGGUCUCCCUCCUAAGGAGAAGACUGCGGGUUCGAGUCCCGUACGGAACG [G10C C11G C24G], the yeast fitness amounted to 0.577. Take GUUCCGUUGGGGUAAUGGUAACGCGUCUCCCUCCUAAGGAGAAGACUGCGGGUUCGAGUCCCAUACGGAACG [C11G G63A]: the yeast fitness came out at 0.605. Turning to GAUCCGUUGGCGUAAUGGUAACGCGCCUCCCUCCUAAGGAGAAGACUGCGGGUUCGAGUCCCGUACGGAACG [U2A U26C], the yeast fitness amounted to 0.934. Turning to GUUCCGUUGGCGUAUUGGUAACGCGUCUCCCUCCUAAGGAGAAGACUGCGGGUUCGAGUCCCGUCCGGAACG [A15U A65C], the yeast fitness came out at 0.698. With GAUCCGUUGGCGUUAUGGUAACGUGUCUCCCGCCUAAGGAGAAGACUGCGGGUUCGAGUCCCGUACGGAACG [U2A A14U C24U U32G], the yeast fitness is 0.672. Take GUUCCGUUGGCGUAAUGGUAACGCGUCUCCCUCCUAAGGAGAAGAGUGGGGGUUCGAGUCCCGUACGGAACG [C46G C49G]: the yeast fitness was found to be 0.966. Take GUUGCGUUCGCGUAAUGGUAACGCGUCUCCCUCCCAAGGAAAAGACUGCGGGUUUGAGACCCGUACGGAUCG [C4G G9C U35C G41A C55U U59A A70U]: the yeast fitness is not above 0.5. For GUUCCGUUGGCGUAAUGGUAACGCGUCUCCCUCUUAAGGAGAAGUCUGCGGGUUCGAGUCCCGUAUGGAACG [C34U A45U C66U] the value was 0.57. Regarding GUUCCGUUGGCGUAAUGGUUACGCGUCUCCCUCCUAAGGAGAAGACUGCGGGUUCGAGUCCCGUUCGGAACG [A20U A65U], the yeast fitness is 0.705. Consider GUUCCGUUUGCGUAAUGGUAACGCGUCUCCCUCCUAAGGAGAAGACUGCGGGUUCGAGUCCCGUACGGCACG [G9U A69C], for which the yeast fitness was 0.909. Regarding GAUCUGUUGGCGUAAUGGUAUCGCGUCUCGCUCCUAAGGAGAAGACUGCGGGUUCGAGUCCCGUACGGAUCG [U2A C5U A21U C30G A70U], the yeast fitness was not above 0.5. Consider GUUCCGUUGGCGUAAUGGUAACGGGUCUCCCUCCUAAGGAGAAGACUGCGGGUUCGAGUCCCGCACGGAACG [C24G U64C], for which the yeast fitness is 0.567. For GUUACGUUGGUGUAAUGGUAUCACGUCUCCCUCCUAAGGAGAAGACUGCGGGUUCGAGUCCCGCACAGAACG [C4A C11U A21U G23A U64C G67A] the value was 0.581; for GUUCCGUUGGCGUAAUGGUAACGCGACUCCCUCCUAAGGGGAAGACUGGGGGUUCGAGUCACGUACGGAACG [U26A A40G C49G C61A], 0.626.
